# Assay results reported in ChEMBL document CHEMBL2169836 (J Med Chem, 2012).
# Activity calls are given as the source filed them. No cut-off for these calls is given here.
# Experiments:
# Rattus norvegicus = assay: Clearance in jugular and femoral vein precannulated Sprague-Dawley rat at 1 mg/kg, iv by LC/MS/MS analysis relative to hepatic blood flow; type: ADME, organism-based, Liver; parameters: dose 1 mg/kg, route intravenous; settings: in vivo
# [1] = target: T1, Sodium/hydrogen exchanger 3 (Homo sapiens) (UniProt P48764); assay: Inhibition of NHE3 transfected in Chinese hamster PS120 assessed as intracellular pH change up to 16 uM; type: cell-based
# T1 sequence (whole entry): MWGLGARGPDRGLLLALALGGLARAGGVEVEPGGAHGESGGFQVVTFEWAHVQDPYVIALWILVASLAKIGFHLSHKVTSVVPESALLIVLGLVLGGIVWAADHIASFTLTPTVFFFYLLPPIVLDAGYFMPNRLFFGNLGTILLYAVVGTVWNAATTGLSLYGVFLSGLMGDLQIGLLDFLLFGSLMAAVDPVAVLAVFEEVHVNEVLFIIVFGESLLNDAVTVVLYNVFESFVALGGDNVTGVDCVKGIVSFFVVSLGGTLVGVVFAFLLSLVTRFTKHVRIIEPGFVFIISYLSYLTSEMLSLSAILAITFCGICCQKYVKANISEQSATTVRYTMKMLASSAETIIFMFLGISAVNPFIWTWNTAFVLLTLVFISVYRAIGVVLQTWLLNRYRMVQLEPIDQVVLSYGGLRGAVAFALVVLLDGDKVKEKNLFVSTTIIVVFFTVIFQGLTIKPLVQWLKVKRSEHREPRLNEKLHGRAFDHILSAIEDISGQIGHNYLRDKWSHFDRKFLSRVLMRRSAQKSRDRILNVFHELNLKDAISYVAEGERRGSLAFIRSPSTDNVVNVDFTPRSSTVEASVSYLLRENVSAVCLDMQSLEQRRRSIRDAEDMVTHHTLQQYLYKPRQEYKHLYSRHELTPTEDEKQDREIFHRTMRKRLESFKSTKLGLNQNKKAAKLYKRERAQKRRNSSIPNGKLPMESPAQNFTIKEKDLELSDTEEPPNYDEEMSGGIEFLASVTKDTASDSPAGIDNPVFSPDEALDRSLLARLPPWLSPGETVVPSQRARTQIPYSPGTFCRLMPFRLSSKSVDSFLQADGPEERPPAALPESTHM
# [2] = Mean resident time in overnight fasted Beagle dog at 1 mg/kg, iv; type: ADME, organism-based, Canis lupus familiaris; parameters: dose 1 mg/kg, route intravenous; settings: in vivo
# [3] = Oral bioavailability in overnight fasted Beagle dog at 5 mg/kg; type: ADME, organism-based, Canis lupus familiaris; settings: in vivo
# [4] = Volume of distribution at steady state in jugular and femoral vein precannulated Sprague-Dawley rat at 1 mg/kg, iv by LC/MS/MS analysis; type: ADME, organism-based; parameters: dose 1 mg/kg, route intravenous; settings: in vivo, read-out: Vdss
# [5] = Oral bioavailability in jugular and femoral vein precannulated Sprague-Dawley rat plasma at 5 mg/kg by LC/MS/MS analysis; type: ADME, organism-based
# [6] = Volume of distribution at steady state in overnight fasted Beagle dog at 1 mg/kg, iv; type: ADME, organism-based, Canis lupus familiaris; parameters: dose 1 mg/kg, route intravenous; settings: in vivo, read-out: Vdss
# [7] = target: T2, Sodium/hydrogen exchanger 1 (Homo sapiens, UniProt P19634); assay: Inhibition of NHE1 in human HT-29 cells assessed as intracellular pH change after 30 mins; type: cell-based
# Canis familiaris = assay: Clearance in overnight fasted Beagle dog at 1 mg/kg, iv relative to hepatic blood flow; type: ADME, organism-based, Canis lupus familiaris, Liver; parameters: dose 1 mg/kg, route intravenous; settings: in vivo
# [8] = Permeability of the compound by PAMPA; type: ADME; settings: read-out: permeability
# Method in brief: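 Donor buffers were set to pH 5.0, 6.2 and 7.4 with NaOH, and ASB7.4 buffer was used as acceptor. Filters (0.45 pore, 125 μm thick) were lipid-coated. A 10 mM DMSO stock was diluted to 41.7 μM in donor buffer. The sandwich was incubated 4 h without stirring. Reference, donor and acceptor concentrations were read in duplicate by UV plate reader, and ratings were assigned from permeation velocity.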
# [9] = Mean resident time in jugular and femoral vein precannulated Sprague-Dawley rat at 1 mg/kg, iv by LC/MS/MS analysis; type: ADME, organism-based; parameters: dose 1 mg/kg, route intravenous; settings: in vivo
# Cytochrome P450 3A4 [10] = target: T3, Cytochrome P450 3A4 (Homo sapiens, UniProt P08684); assay: Inhibition of CYP3A4 in human liver microsomes using 7-benzyloxy-4-(trifluoromethyl)-coumarin as substrate after 30 mins by LC/MS/MS analysis; type: ADME, Microsome
# [11] = Metabolic stability in rat liver microsomes at 1 uM up to 60 mins by LC/MS/MS analysis relative to hepatic blood flow; type: ADME, Microsome; settings: read-out: Stability
# [12] = target: Voltage-gated inwardly rectifying potassium channel KCNH2 (Homo sapiens, UniProt Q12809); assay: Inhibition of human ERG expressed in HEK 293 cells by PatchXpress assay; type: cell-based, HEK293
# Cytochrome P450 2C19 = Cytochrome P450 2C19 (Homo sapiens, UniProt P33261); assay: Inhibition of CYP2C19 in human liver microsomes using 7-ethoxy-3-cyanocoumarin as substrate after 45 mins by LC/MS/MS analysis; type: ADME, Microsome
# Cytochrome P450 2D6 = Cytochrome P450 2D6 (Homo sapiens, UniProt P10635); assay: Inhibition of CYP2D6 in human liver microsomes using 3-[2-(N,N-diethyl-N-methylamino)ethyl]-7- methoxy-4-methylcoumarin as substrate after 45 mins by LC/MS/MS analysis; type: ADME, Microsome
# Cytochrome P450 2C9 = Cytochrome P450 2C9 (Homo sapiens, UniProt P11712); assay: Inhibition of CYP2C9 in human liver microsomes using 7-methoxy-4-(trifluoromethyl)-coumarin as substrate after 45 mins by LC/MS/MS analysis; type: ADME, Microsome
# [13] = Metabolic stability in human liver microsomes at 1 uM up to 60 mins by LC/MS/MS analysis relative to hepatic blood flow; type: ADME, Microsome; settings: read-out: Stability
# Salmonella typhimurium [14] = assay: Genotoxicity in Salmonella typhimurium TA100 up to 5000 ug/plate by Ames test in the absence of S9 fraction; type: toxicity, organism-based; settings: salmonella enterica subsp. enterica serovar typhimurium
# U-937 = assay: Induction of phopspholipidosis in human U937 cells up to 50 uM after 24 hrs by Nile red flow cytometry assay; type: cell-based; settings: u-937, 24 h
# Salmonella typhimurium [15] = assay: Genotoxicity in Salmonella typhimurium TA98 up to 5000 ug/plate by Ames test in the absence of S9 fraction; type: toxicity, organism-based; settings: salmonella enterica subsp. enterica serovar typhimurium
# Salmonella typhimurium [16] = assay: Genotoxicity in Salmonella typhimurium TA98 up to 5000 ug/plate by Ames test in the presence of S9 fraction; type: toxicity, organism-based; settings: salmonella enterica subsp. enterica serovar typhimurium
# Salmonella typhimurium [17] = assay: Genotoxicity in Salmonella typhimurium TA1535 up to 5000 ug/plate by Ames test in the presence of S9 fraction; type: toxicity, organism-based; settings: salmonella enterica subsp. enterica serovar typhimurium
# Heart [18] = assay: Inhibition of ischemia reperfusion injury-induced decrease in left ventricular developed pressure in Langendorff isolated perfused Sprague-Dawley rat heart at 100 nM after 30 mins; type: functional; parameters: scale not given: the % may be the effect or the level left
# Method in brief: (§1)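 In the isolated perfused rat heart ischemia-reperfusion model, compound was present in the perfusate. Recovery of left ventricular developed pressure was expressed as % of baseline pressure, 30 min postreperfusion, against vehicle control. Left ventricular end diastolic pressure was also monitored.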
# Heart [19] = assay: Inhibition of ischemia reperfusion injury-induced decrease in left ventricular developed pressure in Langendorff isolated perfused Sprague-Dawley rat heart at 10 nM after 30 mins; type: functional; parameters: scale not given: the % may be the effect or the level left; method in brief: as §1
# Escherichia coli [20] = assay: Genotoxicity in Escherichia coli WP2 expressing uvrA up to 5000 ug/plate by Ames test in presence of S9 fraction; type: toxicity, organism-based
# Salmonella typhimurium [21] = assay: Genotoxicity in Salmonella typhimurium TA100 up to 5000 ug/plate by Ames test in the presence of S9 fraction; type: toxicity, organism-based; settings: salmonella enterica subsp. enterica serovar typhimurium
# Escherichia coli [22] = assay: Genotoxicity in Escherichia coli WP2 expressing uvrA up to 5000 ug/plate by Ames test in absence of S9 fraction; type: toxicity, organism-based
# Salmonella typhimurium [23] = assay: Genotoxicity in Salmonella typhimurium TA1537 up to 5000 ug/plate by Ames test in the absence of S9 fraction; type: toxicity, organism-based; settings: salmonella enterica subsp. enterica serovar typhimurium
# HeLa = assay: Cytotoxicity against human HeLa cells up to 100 uM after 24 hrs; type: cell-based
# Salmonella typhimurium [24] = assay: Genotoxicity in Salmonella typhimurium TA1535 up to 5000 ug/plate by Ames test in the absence of S9 fraction; type: toxicity, organism-based; settings: salmonella enterica subsp. enterica serovar typhimurium
# Cytochrome P450 3A4 [25] = target: T3, Cytochrome P450 3A4; assay: Activation of CYP3A4 expressed in DPX cells co-transfected with human PXR at 0.1 to 10 uM; type: ADME, cell-based
# Salmonella typhimurium [26] = assay: Genotoxicity in Salmonella typhimurium TA1537 up to 5000 ug/plate by Ames test in the presence of S9 fraction; type: toxicity, organism-based; settings: salmonella enterica subsp. enterica serovar typhimurium
# [27] = target: T2, Sodium/hydrogen exchanger 1; assay: Inhibition of NHE1 in human HT-29 cells assessed as intracellular pH change after 30 mins in presence of plasma protein; type: cell-based
# Cytochrome P450 2D6, sequence (P10635 whole entry): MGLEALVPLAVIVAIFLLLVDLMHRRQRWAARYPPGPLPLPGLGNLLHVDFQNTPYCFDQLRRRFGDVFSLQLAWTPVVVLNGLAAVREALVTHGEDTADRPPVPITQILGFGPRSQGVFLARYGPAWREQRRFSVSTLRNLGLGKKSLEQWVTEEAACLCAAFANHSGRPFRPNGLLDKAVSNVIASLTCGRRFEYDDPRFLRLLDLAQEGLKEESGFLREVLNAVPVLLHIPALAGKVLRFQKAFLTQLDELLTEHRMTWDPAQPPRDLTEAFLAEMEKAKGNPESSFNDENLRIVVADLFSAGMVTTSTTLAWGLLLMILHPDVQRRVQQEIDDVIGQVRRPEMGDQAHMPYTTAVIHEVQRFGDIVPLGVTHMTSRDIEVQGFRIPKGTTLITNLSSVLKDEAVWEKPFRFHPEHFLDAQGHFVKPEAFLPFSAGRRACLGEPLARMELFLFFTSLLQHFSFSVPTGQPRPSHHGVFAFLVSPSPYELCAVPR
# Cytochrome P450 2C19, sequence (P33261 whole entry): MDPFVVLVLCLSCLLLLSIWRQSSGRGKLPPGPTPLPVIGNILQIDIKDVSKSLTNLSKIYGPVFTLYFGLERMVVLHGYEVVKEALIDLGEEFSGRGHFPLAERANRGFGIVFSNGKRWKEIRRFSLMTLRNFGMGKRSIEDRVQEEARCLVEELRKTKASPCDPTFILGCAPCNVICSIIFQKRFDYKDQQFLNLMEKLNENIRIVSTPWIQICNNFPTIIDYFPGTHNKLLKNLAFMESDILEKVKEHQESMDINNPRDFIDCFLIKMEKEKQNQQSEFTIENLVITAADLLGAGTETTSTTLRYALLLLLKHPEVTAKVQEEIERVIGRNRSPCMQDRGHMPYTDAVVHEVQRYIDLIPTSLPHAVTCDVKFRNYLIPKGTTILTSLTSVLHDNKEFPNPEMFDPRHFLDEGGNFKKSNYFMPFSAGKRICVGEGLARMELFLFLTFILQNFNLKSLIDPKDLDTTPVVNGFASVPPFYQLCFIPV
# Voltage-gated inwardly rectifying potassium channel KCNH2, sequence (Q12809 whole entry): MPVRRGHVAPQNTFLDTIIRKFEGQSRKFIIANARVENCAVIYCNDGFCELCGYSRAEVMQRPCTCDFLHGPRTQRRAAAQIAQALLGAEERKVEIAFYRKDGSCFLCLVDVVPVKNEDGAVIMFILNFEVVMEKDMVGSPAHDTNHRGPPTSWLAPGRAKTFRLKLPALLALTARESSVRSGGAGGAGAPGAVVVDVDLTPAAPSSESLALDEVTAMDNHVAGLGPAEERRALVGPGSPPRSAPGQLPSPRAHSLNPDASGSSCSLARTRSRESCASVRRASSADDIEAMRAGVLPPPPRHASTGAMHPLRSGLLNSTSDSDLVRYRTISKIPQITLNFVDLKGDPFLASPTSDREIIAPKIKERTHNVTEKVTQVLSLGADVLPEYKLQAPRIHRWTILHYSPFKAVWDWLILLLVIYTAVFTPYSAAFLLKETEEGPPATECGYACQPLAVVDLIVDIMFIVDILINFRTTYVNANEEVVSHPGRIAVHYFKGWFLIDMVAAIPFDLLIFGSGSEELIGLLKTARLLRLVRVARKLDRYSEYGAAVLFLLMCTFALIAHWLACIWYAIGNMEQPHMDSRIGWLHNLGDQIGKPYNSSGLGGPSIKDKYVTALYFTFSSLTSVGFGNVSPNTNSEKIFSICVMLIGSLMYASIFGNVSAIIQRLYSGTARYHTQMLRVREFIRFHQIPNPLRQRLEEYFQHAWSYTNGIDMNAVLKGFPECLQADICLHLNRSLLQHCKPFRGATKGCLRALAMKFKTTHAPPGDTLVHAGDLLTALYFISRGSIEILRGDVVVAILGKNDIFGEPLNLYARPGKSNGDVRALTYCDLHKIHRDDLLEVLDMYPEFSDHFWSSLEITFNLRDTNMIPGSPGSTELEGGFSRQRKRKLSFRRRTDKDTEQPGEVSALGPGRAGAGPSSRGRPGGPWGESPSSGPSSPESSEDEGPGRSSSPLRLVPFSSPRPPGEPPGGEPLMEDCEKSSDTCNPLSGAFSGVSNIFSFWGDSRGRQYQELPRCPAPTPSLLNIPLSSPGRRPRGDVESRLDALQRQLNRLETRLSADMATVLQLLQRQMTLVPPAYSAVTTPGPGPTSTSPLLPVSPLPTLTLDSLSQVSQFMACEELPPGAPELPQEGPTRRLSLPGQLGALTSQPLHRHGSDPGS
# T2 sequence (P19634 whole entry): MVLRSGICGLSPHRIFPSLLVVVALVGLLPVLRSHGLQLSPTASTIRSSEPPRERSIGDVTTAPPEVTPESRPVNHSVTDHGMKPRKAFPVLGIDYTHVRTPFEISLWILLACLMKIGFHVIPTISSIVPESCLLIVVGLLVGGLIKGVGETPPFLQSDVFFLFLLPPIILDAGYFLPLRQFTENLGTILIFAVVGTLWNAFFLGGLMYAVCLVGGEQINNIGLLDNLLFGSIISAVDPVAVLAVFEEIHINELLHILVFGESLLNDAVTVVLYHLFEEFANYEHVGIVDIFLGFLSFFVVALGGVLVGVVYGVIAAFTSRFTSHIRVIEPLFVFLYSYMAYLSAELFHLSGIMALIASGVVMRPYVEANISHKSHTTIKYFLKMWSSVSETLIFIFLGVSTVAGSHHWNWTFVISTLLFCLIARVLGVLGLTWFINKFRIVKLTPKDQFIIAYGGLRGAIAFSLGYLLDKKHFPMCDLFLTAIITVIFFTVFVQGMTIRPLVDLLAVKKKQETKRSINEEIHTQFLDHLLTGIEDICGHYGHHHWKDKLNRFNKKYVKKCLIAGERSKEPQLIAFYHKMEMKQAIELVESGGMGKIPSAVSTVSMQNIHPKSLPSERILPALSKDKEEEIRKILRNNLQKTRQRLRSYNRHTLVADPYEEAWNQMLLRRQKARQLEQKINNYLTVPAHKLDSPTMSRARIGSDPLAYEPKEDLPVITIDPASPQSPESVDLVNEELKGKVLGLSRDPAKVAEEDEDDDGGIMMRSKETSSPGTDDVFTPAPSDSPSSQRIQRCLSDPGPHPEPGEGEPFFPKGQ
# Cytochrome P450 2C9, sequence (P11712 whole entry): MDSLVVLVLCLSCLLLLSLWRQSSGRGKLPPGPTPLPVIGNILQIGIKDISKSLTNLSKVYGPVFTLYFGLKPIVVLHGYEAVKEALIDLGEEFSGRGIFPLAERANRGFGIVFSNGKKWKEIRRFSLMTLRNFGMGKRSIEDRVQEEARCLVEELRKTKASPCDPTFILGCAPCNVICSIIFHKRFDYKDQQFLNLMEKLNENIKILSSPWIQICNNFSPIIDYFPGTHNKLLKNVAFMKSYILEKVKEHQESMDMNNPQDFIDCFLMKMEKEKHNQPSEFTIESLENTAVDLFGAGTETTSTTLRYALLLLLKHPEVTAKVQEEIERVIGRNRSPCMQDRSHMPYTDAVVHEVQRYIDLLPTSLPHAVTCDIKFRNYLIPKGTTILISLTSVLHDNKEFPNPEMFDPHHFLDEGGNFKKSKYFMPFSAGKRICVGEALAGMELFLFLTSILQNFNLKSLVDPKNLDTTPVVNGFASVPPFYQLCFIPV
# T3 sequence (P08684 whole entry): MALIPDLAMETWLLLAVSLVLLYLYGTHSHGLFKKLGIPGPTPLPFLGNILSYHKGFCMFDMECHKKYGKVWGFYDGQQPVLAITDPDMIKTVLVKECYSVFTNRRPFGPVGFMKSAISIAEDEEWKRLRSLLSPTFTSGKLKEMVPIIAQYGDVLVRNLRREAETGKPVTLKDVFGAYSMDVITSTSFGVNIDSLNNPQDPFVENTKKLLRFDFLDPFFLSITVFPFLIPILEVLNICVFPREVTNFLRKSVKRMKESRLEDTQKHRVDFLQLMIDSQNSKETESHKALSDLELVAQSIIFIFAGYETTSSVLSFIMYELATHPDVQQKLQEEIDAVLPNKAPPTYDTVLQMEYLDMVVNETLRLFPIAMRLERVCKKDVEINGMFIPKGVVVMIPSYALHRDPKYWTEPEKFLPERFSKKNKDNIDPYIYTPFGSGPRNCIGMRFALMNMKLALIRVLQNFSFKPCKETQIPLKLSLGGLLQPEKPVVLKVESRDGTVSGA
SMILES,CL (Rattus norvegicus) [%],MRT [2] [h],bioavailability [3] [%],Vd [4] [L/kg],bioavailability [5] [%],IC50 [7] [µM],CL (Canis familiaris) [%],Papp [8] [×10⁻⁶ cm/s],MRT [9] [h],IC50 (Cytochrome P450 3A4 [10]) [µM],"hepatic extraction ratio at 1 h, 1 µM [11]",IC50 (Cytochrome P450 2C19) [µM],IC50 (Cytochrome P450 2D6) [µM],IC50 (Cytochrome P450 2C9) [µM],"hepatic extraction ratio at 1 h, 1 µM [13]",IC50 [12] [µM],further results
CCC(=O)N1CCC(c2ccc(C(=O)NC(=N)N)cc2C(F)(F)F)CC1,4.4,14,49,1,49,0.011,8.1,≥ 2,5.3,–,–,–,–,–,–,–,inhibition [1]: inactive; Vd [6]: 2 L/kg
Cn1ccnc1C(=O)N1CCC(c2ccc(C(=O)NC(=N)N)cc2C(F)(F)F)CC1,31,–,–,1.4,–,0.014,–,≥ 2,1,26,0.12,16,> 30,18,0.47,> 30,–
CC(=O)N1CCC(c2ccc(C(=O)NC(=N)N)cc2C(F)(F)F)CC1 [BI 9627],5.7,6.2,33,0.76,73,0.006,13,≥ 2,3.2,> 30,0.11,> 30,> 30,> 30,< 0.11,> 30,Activity (Salmonella typhimurium [14]): Non-toxic; Activity (U-937): Non-toxic; inhibition [1]: inactive; Activity (Salmonella typhimurium [15]): Non-toxic; Activity (Salmonella typhimurium [16]): Non-toxic; Activity (Salmonella typhimurium [17]): Non-toxic; Activity (Heart [18]): 100%; Activity (Heart [19]): 36%; Activity (Escherichia coli [20]): Non-toxic; Vd [6]: 1.4 L/kg; Activity (Salmonella typhimurium [21]): Non-toxic; Activity (Escherichia coli [22]): Non-toxic; Activity (Salmonella typhimurium [23]): Non-toxic; Activity (HeLa): Non-toxic; Activity (Salmonella typhimurium [24]): Non-toxic; Activity (Cytochrome P450 3A4 [25]): Not Active; Activity (Salmonella typhimurium [26]): Non-toxic
N#Cc1cccc(C(=O)N2CCC(c3ccc(C(=O)NC(=N)N)cc3C(F)(F)F)CC2)c1,16,17,36,4.9,72,0.035,18,≥ 2,3.3,22,< 0.056,7,> 30,19,< 0.11,> 30,–

# Further lines, with some results ahead:
CL (Rattus norvegicus) [%],MRT [2] [h],bioavailability [3] [%],Vd [4] [L/kg],bioavailability [5] [%],IC50 [7] [µM],CL (Canis familiaris) [%],Papp [8] [×10⁻⁶ cm/s],MRT [9] [h],IC50 (Cytochrome P450 3A4 [10]) [µM],"hepatic extraction ratio at 1 h, 1 µM [11]",IC50 (Cytochrome P450 2C19) [µM],IC50 (Cytochrome P450 2D6) [µM],IC50 (Cytochrome P450 2C9) [µM],"hepatic extraction ratio at 1 h, 1 µM [13]",SMILES,IC50 [12] [µM],further results
105,–,–,2.8,5,–,–,–,0.6,–,–,–,–,–,–,N=C(N)NC(=O)c1cnn(-c2cccc3ncccc23)c1C1CC1 [ZONIPORIDE],–,–
–,–,–,–,–,0.036,–,–,–,–,–,–,–,–,–,N=C(N)NC(=O)c1ccc(N2CCC(NC(=O)c3ccc[nH]3)C2)c(C(F)(F)F)c1 (racemic),–,inhibition [27]: Active
66,–,–,–,15,0.015,–,< 2,–,–,–,> 30,> 30,> 30,–,CS(=O)(=O)c1ccc(C(=O)N2CCC(c3ccc(C(=O)NC(=N)N)cc3C(F)(F)F)CC2)cc1,–,–
28,–,–,0.5,65,–,–,–,0.4,–,–,–,–,–,–,Cc1cc(-n2cccc2)c(S(C)(=O)=O)cc1C(=O)NC(=N)N [ENIPORIDE],–,–
